Experimental data from ChEMBL document CHEMBL1126196, “Improvements in the minimum binding sequence of C5a: examination of His-67” (J Med Chem, 1992).
Square brackets hold non-standard residues; d marks the D form. Peptide text beside a SMILES is read from it. * marks the point of attachment. His(τ-Me) = Cn1cnc(C[C@H](N)C(=O)O)c1; His(π-Me) = Cn1cncc1C[C@H](N)C(=O)O; Hydrocinnamoyl = O=C(CCc1ccccc1)*; hPhe = N[C@@H](CCc1ccccc1)C(=O)O; Cha = N[C@@H](CC1CCCCC1)C(=O)O; Phg = N[C@H](C(=O)O)c1ccccc1

Key:
Homo sapiens [1] = species: Homo sapiens; test: In vitro potency against polymorphonuclear leukocyte (PMNL) chemokinesis; assay type: functional
Procedure, shortened: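 PMNL chemokinesis run over half-log concentration steps based on the binding Ki; EC50 obtained by least-squares regression as the concentration giving 50% of that peptide's own maximal response.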

Homo sapiens [2] = species: Homo sapiens; test: In vitro agonist efficacy against polymorphonuclear leukocyte (PMNL) chemokinesis; design: concentration or dose not given beside the values
[3] = target: T1, C5a anaphylatoxin chemotactic receptor 1 (Homo sapiens, UniProt P21730); test: Inhibitory activity against [125I]-rC5a binding to C5a anaphylatoxin chemotactic receptor in human polymorphonuclear leukocyte (PMNL) membranes
T1 sequence (P21730 whole entry): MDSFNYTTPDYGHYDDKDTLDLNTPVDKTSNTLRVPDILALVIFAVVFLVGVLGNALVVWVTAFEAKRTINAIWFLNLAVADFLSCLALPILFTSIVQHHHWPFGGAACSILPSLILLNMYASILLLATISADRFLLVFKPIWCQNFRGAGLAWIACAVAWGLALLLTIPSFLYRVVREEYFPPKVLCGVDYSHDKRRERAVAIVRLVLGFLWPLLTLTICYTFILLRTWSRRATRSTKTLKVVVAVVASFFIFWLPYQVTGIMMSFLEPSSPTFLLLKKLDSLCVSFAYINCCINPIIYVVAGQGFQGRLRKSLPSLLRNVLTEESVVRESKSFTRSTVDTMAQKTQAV
Procedure, shortened: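 Competition binding on human PMNL membrane fragments, peptides displacing ¹²⁵I-labelled recombinant C5a. Inhibition binding data converted to apparent dissociation constant (Ki) by the Cheng–Prusoff method.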

Cavia porcellus [4] = test: In vivo potency by its ability to cause evans blue dye leakage as a marker of increased vascular permeability when injected intradermally in guinea pig; assay type: functional, organism-based
Cavia porcellus [5] = test: In vivo agonist efficacy by its ability to cause evans blue dye leakage as a marker of increased vascular permeability when injected intradermally in guinea pig; assay type: functional; design: concentration or dose not given beside the values
Procedure, shortened: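 Guinea pig, intradermal injection of peptide at a single high concentration; Evans blue dye leakage read as vascular permeability increase, compared with the maximal response to a control rC5a injection included in each test group.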

Row | Molecule | EC50 (Homo sapiens [1]) [µM] | Activity (Homo sapiens [2]) [%] | Ki [3] [µM] | EC50 (Cavia porcellus [4]) [µM] | Activity (Cavia porcellus [5]) [%]
1 | CSCC[C@H](NC(=O)[C@H](CC(=O)O)NC(=O)[C@H](CCCCN)NC(=O)CCc1ccccc1)C(=O)N[C@@H](CCC(N)=O)C(=O)N[C@@H](CC(C)C)C(=O)NCC(=O)N[C@@H](CCCN=C(N)N)C(=O)O (Hydrocinnamoyl-KDMQLGR-OH) | 0.8 | 84 | – | – | –
2 | CSCC[C@H](NC(=O)[C@H](CC(=O)O)NC(=O)[C@H](CCCCN)NC(=O)[C@@H](N)c1ccccc1)C(=O)N[C@@H](CCC(N)=O)C(=O)N[C@@H](CC(C)C)C(=O)NCC(=O)N[C@@H](CCCN=C(N)N)C(=O)O (H-[Phg]KDMQLGR-OH) [listing 1 of 2 here] | 10 | – | 31 | – | –
3 | H-ISFKDMQLGR-OH | 0.72 | 76 | – | < 100 | 54
4 | CSCC[C@H](NC(=O)[C@H](CC(=O)O)NC(=O)[C@H](CCCCN)NC(=O)CCc1ccccc1)C(=O)N[C@@H](CCC(N)=O)C(=O)N[C@@H](CC(C)C)C(=O)NCC(=O)N[C@@H](CCCNC(=N)N)C(=O)O (Hydrocinnamoyl-KDMQLGR-OH) | – | – | 4.4 | – | –
5 | CSCC[C@H](NC(=O)[C@H](CC(=O)O)NC(=O)[C@H](CCCCN)NC(=O)[C@@H](N)Cc1ccccc1)C(=O)N[C@@H](CCC(N)=O)C(=O)N[C@@H](CC(C)C)C(=O)NCC(=O)N[C@@H](CCCN=C(N)N)C(=O)O | 0.46 | 132 | 0.26 | < 1000 | 60
6 | H-ANISFKDMQLGR-OH | 0.25 | 85 | – | < 100 | 69
7 | CSCC[C@H](NC(=O)[C@H](CC(=O)O)NC(=O)[C@H](CCCCN)NC(=O)[C@@H](N)Cc1cn(C)cn1)C(=O)N[C@@H](CCC(N)=O)C(=O)N[C@@H](CC(C)C)C(=O)NCC(=O)N[C@@H](CCCNC(=N)N)C(=O)O (H-[His(τ-Me)]KDMQLGR-OH) [listing 1 of 2 here] | – | 90 | – | – | –
8 | CSCC[C@H](NC(=O)[C@H](CC(=O)O)NC(=O)[C@H](CCCCN)NC(=O)[C@@H](N)CC1CCCCC1)C(=O)N[C@@H](CCC(N)=O)C(=O)N[C@@H](CC(C)C)C(=O)NCC(=O)N[C@@H](CCCN=C(N)N)C(=O)O (H-[Cha]KDMQLGR-OH) [listing 1 of 2 here] | 3 | – | – | – | –
9 | CSCC[C@H](NC(=O)[C@H](CC(=O)O)NC(=O)[C@H](CCCCN)NC(=O)[C@@H](N)CC1CCCCC1)C(=O)N[C@@H](CCC(N)=O)C(=O)N[C@@H](CC(C)C)C(=O)NCC(=O)N[C@@H](CCCNC(=N)N)C(=O)O (H-[Cha]KDMQLGR-OH) | – | – | 13 | – | –
10 | CSCC[C@H](NC(=O)[C@H](CC(=O)O)NC(=O)[C@H](CCCCN)NC(=O)[C@@H](N)c1ccccc1)C(=O)N[C@@H](CCC(N)=O)C(=O)N[C@@H](CC(C)C)C(=O)NCC(=O)N[C@@H](CCCN=C(N)N)C(=O)O (H-[Phg]KDMQLGR-OH) [listing 2 of 2 here] | – | 72 | – | – | –
11 | CSCC[C@H](NC(=O)[C@H](CC(=O)O)NC(=O)[C@H](CCCCN)NC(=O)[C@@H](N)Cc1cn(C)cn1)C(=O)N[C@@H](CCC(N)=O)C(=O)N[C@@H](CC(C)C)C(=O)NCC(=O)N[C@@H](CCCNC(=N)N)C(=O)O (H-[His(τ-Me)]KDMQLGR-OH) [listing 2 of 2 here] | 17 | – | 58 | – | –
12 | CSCC[C@H](NC(=O)[C@H](CC(=O)O)NC(=O)[C@H](CCCCN)NC(=O)[C@@H](N)Cc1cccs1)C(=O)N[C@@H](CCC(N)=O)C(=O)N[C@@H](CC(C)C)C(=O)NCC(=O)N[C@@H](CCCN=C(N)N)C(=O)O [listing 1 of 2 here] | 0.53 | – | – | < 1000 | –
13 | H-LRANISFKDMQLGR-OH | 1.6 | 133 | 0.81 | < 300 | 116
14 | CSCC[C@H](NC(=O)[C@H](CC(=O)O)NC(=O)[C@H](CCCCN)NC(=O)[C@H](N)Cc1cccs1)C(=O)N[C@@H](CCC(N)=O)C(=O)N[C@@H](CC(C)C)C(=O)NCC(=O)N[C@@H](CCCN=C(N)N)C(=O)O | – | – | – | – | 85
15 | Ac-FKDMQLGR-OH [listing 1 of 2 here] | 0.44 | – | 0.2 | – | –
16 | CSCC[C@H](NC(=O)[C@H](CC(=O)O)NC(=O)[C@H](CCCCN)NC(=O)[C@H](N)Cc1ccccc1)C(=O)N[C@@H](CCC(N)=O)C(=O)N[C@@H](CC(C)C)C(=O)NCC(=O)N[C@@H](CCCN=C(N)N)C(=O)O | 80 | 70 | 79 | – | –
17 | CSCC[C@H](NC(=O)[C@H](CC(=O)O)NC(=O)[C@H](CCCCN)NC(=O)[C@@H](N)Cc1cccs1)C(=O)N[C@@H](CCC(N)=O)C(=O)N[C@@H](CC(C)C)C(=O)NCC(=O)N[C@@H](CCCN=C(N)N)C(=O)O [listing 2 of 2 here] | – | 142 | – | – | –
18 | CSCC[C@H](NC(=O)[C@H](CC(=O)O)NC(=O)[C@H](CCCCN)NC(=O)[C@@H](N)Cc1cccs1)C(=O)N[C@@H](CCC(N)=O)C(=O)N[C@@H](CC(C)C)C(=O)NCC(=O)N[C@@H](CCCNC(=N)N)C(=O)O | – | – | 2.1 | – | –
19 | H-HKDMQLGR-OH | 110 | 129 | – | – | –
20 | Ac-FKDMQLGR-OH [listing 2 of 2 here] | – | 76 | – | – | –
21 | CSCC[C@H](NC(=O)[C@H](CC(=O)O)NC(=O)[C@H](CCCCN)NC(=O)[C@@H](N)CCc1ccccc1)C(=O)N[C@@H](CCC(N)=O)C(=O)N[C@@H](CC(C)C)C(=O)NCC(=O)N[C@@H](CCCN=C(N)N)C(=O)O (H-[hPhe]KDMQLGR-OH) | 15 | 162 | – | – | –
22 | CSCC[C@H](NC(=O)[C@H](CC(=O)O)NC(=O)[C@H](CCCCN)NC(=O)[C@@H](N)CCc1ccccc1)C(=O)N[C@@H](CCC(N)=O)C(=O)N[C@@H](CC(C)C)C(=O)NCC(=O)N[C@@H](CCCNC(=N)N)C(=O)O (H-[hPhe]KDMQLGR-OH) | – | – | 36 | – | –
23 | CSCC[C@H](NC(=O)[C@H](CC(=O)O)NC(=O)[C@H](CCCCN)NC(=O)[C@@H](N)CC1CCCCC1)C(=O)N[C@@H](CCC(N)=O)C(=O)N[C@@H](CC(C)C)C(=O)NCC(=O)N[C@@H](CCCN=C(N)N)C(=O)O (H-[Cha]KDMQLGR-OH) [listing 2 of 2 here] | – | 154 | – | – | –
24 | CSCC[C@H](NC(=O)[C@H](CC(=O)O)NC(=O)[C@H](CCCCN)NC(=O)[C@@H](N)Cc1cncn1C)C(=O)N[C@@H](CCC(N)=O)C(=O)N[C@@H](CC(C)C)C(=O)NCC(=O)N[C@@H](CCCN=C(N)N)C(=O)O (H-[His(π-Me)]KDMQLGR-OH) | 110 | 88 | 180 | – | –
